This note sets out measurements from ChEMBL document CHEMBL4270576, “Discovery of a benzenesulfonamide-based dual inhibitor of microsomal prostaglandin E2 synthase-1 and 5-lipoxygenase that favorably modulates lipid mediator biosynthesis in inflammation” (Eur J Med Chem, 2018).

A word on the IC50: it is the concentration needed to halve the response being measured.

Active and inactive are the calls of the source. The rule behind the calls is not given here.

The species named for data set [1] is Homo sapiens. In words: Modulation of LO-mediated PD1 level in human M2 macrophages derived from IL4-polarized human monocyte derived macrophages at 3 uM preincubated for 15 mins followed by Escherichia coli (O6:K2:H1) challenge for 90 mins by LC-MS/MS analysis. In a few lines:
(§1)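 Monocytes differentiated 6 days with M-CSF (20 ng/ml), then polarized 48 h with IL-4 20 ng/ml (M2). Cells (2 × 10^6) in PBS/1 mM CaCl2 pre-incubated 15 min at 37 °C with 3 µM compound or 0.1% DMSO, then challenged with E. coli O6:K2:H1 (1:50) for 90 min. Lipid mediators extracted by SPE with deuterated internal standards and quantified by UPLC-MS/MS as % of vehicle.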

Data set [2] deals with T1, Polyunsaturated fatty acid lipoxygenase ALOX12 (Homo sapiens) (UniProt P18054).
T1 sequence (whole entry): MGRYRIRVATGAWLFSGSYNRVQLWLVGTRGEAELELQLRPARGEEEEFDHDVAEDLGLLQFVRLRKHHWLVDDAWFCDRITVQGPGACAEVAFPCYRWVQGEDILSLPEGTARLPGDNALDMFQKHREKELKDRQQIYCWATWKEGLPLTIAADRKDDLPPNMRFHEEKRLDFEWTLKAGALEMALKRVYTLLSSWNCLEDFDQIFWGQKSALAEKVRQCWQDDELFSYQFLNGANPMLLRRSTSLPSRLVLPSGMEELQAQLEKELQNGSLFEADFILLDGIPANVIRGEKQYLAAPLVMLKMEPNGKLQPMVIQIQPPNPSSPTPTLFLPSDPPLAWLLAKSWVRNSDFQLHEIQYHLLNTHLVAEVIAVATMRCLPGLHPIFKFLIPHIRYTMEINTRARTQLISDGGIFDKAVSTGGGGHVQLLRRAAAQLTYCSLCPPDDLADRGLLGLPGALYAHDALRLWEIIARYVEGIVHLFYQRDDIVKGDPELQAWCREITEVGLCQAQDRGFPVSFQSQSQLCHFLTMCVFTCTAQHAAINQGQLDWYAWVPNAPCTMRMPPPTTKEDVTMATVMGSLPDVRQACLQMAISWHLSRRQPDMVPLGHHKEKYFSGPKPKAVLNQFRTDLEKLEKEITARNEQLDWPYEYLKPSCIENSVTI
As to the kind of experiment: Modulation of 12-LO-mediated 14-HDHA level in human M2 macrophages derived from IL4-polarized human monocyte derived macrophages at 3 uM preincubated for 15 mins followed by Escherichia coli (O6:K2:H1) challenge for 90 mins by LC-MS/MS analysis. Put shortly:
as §1

Data set [3] addresses T2, Polyunsaturated fatty acid 5-lipoxygenase (Homo sapiens) (UniProt P09917).
T2 sequence (whole entry): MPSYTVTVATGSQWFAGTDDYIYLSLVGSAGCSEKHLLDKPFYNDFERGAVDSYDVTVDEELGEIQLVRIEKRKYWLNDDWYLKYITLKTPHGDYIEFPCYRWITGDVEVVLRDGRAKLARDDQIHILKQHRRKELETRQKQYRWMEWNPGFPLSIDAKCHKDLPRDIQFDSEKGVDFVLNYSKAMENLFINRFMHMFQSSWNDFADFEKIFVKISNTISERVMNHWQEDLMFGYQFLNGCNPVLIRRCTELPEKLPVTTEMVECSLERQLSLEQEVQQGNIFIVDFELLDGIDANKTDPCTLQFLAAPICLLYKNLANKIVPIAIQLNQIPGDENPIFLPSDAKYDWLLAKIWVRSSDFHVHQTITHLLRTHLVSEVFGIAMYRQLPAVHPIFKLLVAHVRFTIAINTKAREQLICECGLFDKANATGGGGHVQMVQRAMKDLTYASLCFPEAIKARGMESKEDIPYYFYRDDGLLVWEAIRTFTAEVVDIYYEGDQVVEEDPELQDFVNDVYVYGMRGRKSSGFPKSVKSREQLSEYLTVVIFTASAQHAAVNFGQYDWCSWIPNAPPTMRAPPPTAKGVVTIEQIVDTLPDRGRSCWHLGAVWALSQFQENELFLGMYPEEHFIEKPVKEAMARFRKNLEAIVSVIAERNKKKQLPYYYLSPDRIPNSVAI
In words: Inhibition of recombinant human 5-LO binding to FLAP expressed in HEK293 cells at 10 uM after 1 hr by DAPI staining-based immunofluorescence microscopic analysis. The class given is cell-based. Put shortly:
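HEK293 cells stably expressing 5-LO/FLAP, treated with 10 µM compound for 10 min and then 2.5 µM A23187 for 20 min at 37 °C, fixed, and probed with anti-5-LO/anti-FLAP primaries. This was followed by oligonucleotide-linked secondaries (1 h, 37 °C), ligation, rolling-circle amplification and DAPI nuclear stain. Proximity ligation signals counted microscopically in 100 cells from three experiments.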

Data set [4] concerns Macrophage cell line. As to the kind of experiment: Modulation of 18-HEPE level in human M2 macrophages derived from IL4-polarized human monocyte derived macrophages at 3 uM preincubated for 15 mins followed by Escherichia coli (O6:K2:H1) challenge for 90 mins by LC-MS/MS analysis. In kind it is functional. In a few lines:
as §1

For data set [5], the system named is Neutrophil. As to the kind of experiment: Cytotoxicity against human neutrophils at 10 uM. In kind it is cell-based.
Data set [6] deals with T2, Polyunsaturated fatty acid 5-lipoxygenase (Homo sapiens). In words: Inhibition of 5-LO in human M1 macrophages derived from LPS/IFNgamma-polarized human monocyte derived macrophages assessed as effect on 5-HETE level at 3 uM preincubated for 15 mins followed by Escherichia coli (O6:K2:H1) challenge for 90 mins by LC-MS/MS analysis. Further details: scale not given: the % may be the effect or the level left. In a few lines: (§2)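 Monocytes differentiated 6 days with GM-CSF (20 ng/ml) in RPMI/10% FCS, then polarized 48 h with LPS 100 ng/ml plus IFN-γ 20 ng/ml (M1). Cells (2 × 10^6) in PBS with 1 mM CaCl2 pre-incubated 15 min at 37 °C with 3 µM compound or 0.1% DMSO, then E. coli O6:K2:H1 (1:50) for 90 min. Methanol with deuterated standards added; SPE; UPLC-MS/MS; expressed as % of vehicle.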

Data set [7] shares this target. As to the kind of experiment: Inhibition of 5-LO in human M1 macrophages derived from LPS/IFNgamma-polarized human monocyte derived macrophages assessed as effect on 5,6-diHETE level at 3 uM preincubated for 15 mins followed by Escherichia coli (O6:K2:H1) challenge for 90 mins by LC-MS/MS analysis. On the set-up: scale not given: the % may be the effect or the level left. In a few lines: as §2

Data set [8] deals with T3, Leukotriene C4 synthase (Homo sapiens, UniProt Q16873).
T3 sequence (Q16873 whole entry): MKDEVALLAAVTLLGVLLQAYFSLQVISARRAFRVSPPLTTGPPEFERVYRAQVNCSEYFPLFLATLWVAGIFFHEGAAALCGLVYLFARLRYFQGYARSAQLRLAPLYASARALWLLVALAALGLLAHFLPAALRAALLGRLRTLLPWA
As to the kind of experiment: Inhibition of LTC4 synthase (unknown origin).

Data set [9] has as its target T4, Polyunsaturated fatty acid 5-lipoxygenase (Homo sapiens, UniProt P09917).
T4 sequence (P09917 whole entry): T2 sequence (whole entry)
As to the kind of experiment: Inhibition of recombinant human 5-LO expressed in Escherichia coli BL21 (DE3) using arachidonic acid as substrate preincubated for 10 mins followed by CaCl2 and substrate addition measured after 10 mins by RP-HPLC analysis. Put shortly:
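Human recombinant 5-LO from E. coli BL21(DE3), ATP-agarose semi-purified (0.5 µg/ml), pre-incubated with compound or 0.1% DMSO at 4 °C. It was pre-warmed 30 s at 37 °C, then started with 2 mM CaCl2 plus 20 µM AA. Stopped after 10 min with ice-cold methanol; products by RP-HPLC. Residual activity at 10 µM; IC50 from 4-5 concentrations; n=3-4.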

Turning to `O=C(O)c1ccc(N(Cc2cccc(OCc3ccccc3)c2)S(=O)(=O)c2ccc(-c3ccccc3)cc2)cc1`, the Activity in data set [1] is 110%; in [2], 125%; in data set [4], 86%; in data set [5] it was “Non-Toxic”; in data set [6], 35%; in data set [7], 13%. Further, the inhibition entry in data set [3] was “Active”. For the same molecule, the IC50 in data set [8] is 1800 nM; in data set [9], 2300 nM.
